Test results taken from publication PMC10171401 (Nature methods, 2022).
Read-outs that look alike come from different tables or passages of the source.

Key:
[1] = tested on: cAMP in L23 pyramidal neurons; test: In vivo 2pFLIM of tonic cAMP in L23 pyramidal neurons of awake head-fixed mice; set-up: species or system mouse; settings: for effect on cAMP in neuronal dendrites / effect on cAMP in neuronal somas: intraperitoneal, yohimbine 5 mg/kg, propranolol 25 mg/kg
Summary of the method: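 Awake, head-fixed mice carried cAMPFIRE-L in L2/3 somatosensory neurons, introduced by in utero electroporation at E15.5, and were imaged by 2pFLIM through a cranial window fitted at P30–60. Isoflurane (1.5%) was given by nose cone; other drugs were given i.p., including morphine at 25 mg/kg. Lifetime was taken as mean photon emission time from soma and dendrite ROIs. Data are mean ± s.e.m.; paired two-tailed t-test.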

[2] = tested on: cAMP; type: cell-based, human; settings: propranolol 1 μM; HEK cells
Summary of the method: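 HEK-293 cells were grown in MEM with 10% FBS at 37°C in 5% CO2, plated on poly-D-lysine coverslips and transfected by Lipofectamine-2000 (0.5–3 μg plasmid per dish). Cells were given norepinephrine, then 25 μM forskolin plus 50 μM IBMX. CFP/YFP ratios were computed after per-channel background subtraction and normalized to the forskolin/IBMX response. Concentration-response curves were fitted with the Hill equation.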

[3] = tested on: cAMP; test: 2pFLIM response to norepinephrine in CA1 neurons in cultured hippocampal slices; type: cell-based, rat
Summary of the method: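 Rat hippocampal slices (400 μm, P6–7 pups of both sexes) were cultured at 35°C in 5% CO2 and imaged 2–3 days after transfection in carbogen-gassed aCSF with 4 mM CaCl2 and 4 mM MgCl2. CA1 neurons expressing cAMPFIRE-M received 0.1 μM norepinephrine with or without 1 μM propranolol, followed by wash. cAMPFIRE-L and its R279E mutant received 1 μM norepinephrine. Data are mean ± s.e.m. over cells.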

[4] = tested on: cAMP in L23 neurons; test: In vivo 2pFLIM of cAMP responses to enforced running in L23 neurons; set-up: species or system mouse; settings: intraperitoneal injection; cAMPFIRE-L
Summary of the method: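 cAMPFIRE-L was expressed in L2/3 somatosensory pyramidal neurons by in utero electroporation of C57BL/6 embryos at E15.5. Plasmid (~2–3 μg/μL, 1 μL) went into the lateral ventricle, followed by five 100-ms pulses at 35 V, 1 Hz. A cranial window was fitted at P30–60 with two weeks' recovery. Awake head-fixed mice on a treadmill (rotary-encoder velocity) were imaged by 2pFLIM of running-evoked responses before and after i.p. drug.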

Compound | effect on cAMP levels in neuronal somas ([1]; 1.5% inhaled, measured using cAMPFIRE-L) | effect on sensor response to norepinephrine [2] | effect on sensor response to norepinephrine [3] | effect on cAMP in neuronal dendrites ([1]; cAMPFIRE-L) | effect on cAMP in neuronal somas ([1]; cAMPFIRE-L) | effect on negative cAMP responses to enforced running [4] | effect on positive cAMP responses to enforced running [4] | time to plateau of cAMP decrease post administration ([1]; morphine 25 mg/kg) | effect on cAMP activity in L23 neurons ([1]; morphine 25 mg/kg, cAMPFIRE-L)
FC(F)OC(Cl)C(F)(F)F (stereo not shown) [Isoflurane, isoflurane] | significantly reduced | – | – | – | – | – | – | – | –
CC(C)NCC(O)COc1cccc2ccccc12 (stereo not shown) [propranolol] | – | blocked | blocked | decreased | decreased | reduced | did not affect | – | –
COC(=O)[C@@H]1[C@H]2C[C@H]3c4[nH]c5ccccc5c4CCN3C[C@@H]2CC[C@@H]1O [yohimbine] | – | – | – | increased | little effect | significantly attenuated | increased | – | –
CN1CC[C@]23c4c5ccc(O)c4O[C@H]2[C@@H](O)C=C[C@H]3[C@H]1C5 [Morphine, morphine] | – | – | – | – | – | – | – | ~ 40 minutes | decreased
